Measured values of several laboratories.
Lines come from different studies, so protocols differ.
Read-out: metabolic stability
Species: human
Sample: liver microsomes

Compound	tested at	pH	microsomal CLint
COc1cc2[nH]c(C)c(-c3ccco3)c(=O)c2cc1Cl	1 µM	–	59 µL/min/mg
COc1ccc(-c2nc3ccccn3c2N(C)c2ccc(F)cc2)nc1	3 µM	pH 7.4	93 µL/min/mg
O=S(=O)(c1ccc(-c2ccc3nccc(Nc4ccncc4)c3c2)cc1)N1CCOCC1	–	–	82.4 µL/min/mg
C[S+]([O-])c1ccc(-c2c(-c3ccccn3)nc3n2CCC3)cc1 (stereo not shown)	3 µM	pH 7.4	< 3 µL/min/mg
COc1cc2[nH]c(C)c(-c3ccccc3C)c(=O)c2cc1Cl	1 µM	–	25 µL/min/mg
CCn1cc2c(N3CCC(c4ccccn4)C3)nc(-c3ccccn3)nc2n1 (stereo not shown)	–	–	< 1 µL/min/mg
O=[N+]([O-])c1ccc(Nc2ccnc3ccc(-c4ccc(S(=O)(=O)N5CCOCC5)cc4)cc23)cn1	–	–	106 µL/min/mg
c1ccc(-c2nc(N3CCCC3)c3ccccc3n2)nc1	–	–	62 µL/min/mg
Cn1cnc(-c2nc3ccccn3c2Nc2ccc(F)cc2)c1	3 µM	pH 7.4	17 µL/min/mg
NC(=O)c1cccc(-c2nc(N3CCC(c4ccccn4)C3)c3ccccc3n2)c1 (stereo not shown)	–	–	111 µL/min/mg
FC(F)(F)c1cccc(Nc2c(-c3ccccn3)nc3ccccn23)c1	3 µM	pH 7.4	59 µL/min/mg
CN1CCN(c2nc(-c3ccccn3)nc3ccccc23)CC1	–	–	< 1 µL/min/mg
COc1cc2[nH]c(C)c(-c3ccc(C(C)=O)cc3)c(=O)c2cc1Cl	1 µM	–	11 µL/min/mg
